From ChEMBL document CHEMBL1687766, “In vitro activity of the new multivalent glycopeptide-cephalosporin antibiotic TD-1792 against vancomycin-nonsusceptible Staphylococcus isolates” (Antimicrob Agents Chemother, 2010)
In brackets after ≈: the same amount, converted by molar mass.

Legend:
Assay type in all cases: functional
Staphylococcus aureus [1] = assay: Antimicrobial activity against vancomycin-heteroresistant Staphylococcus aureus after 24 hrs by microdilution method in presence of 50% human serum
Outline: (§1)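 Broth microdilution per CLSI, inoculum 5 × 10^5 CFU/ml, 24 h at 35°C, in duplicate. Medium was 50% (vol/vol) human serum plus 50% broth, final 25 SMHB for TD-1792 and 50 SMHB for daptomycin. Serum was heated 56°C for 1 h and filtered through 0.8, 0.5 and 0.22 μm. MBC by plating clear wells on BHI agar.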

Staphylococcus aureus [2] = assay: Antimicrobial activity against vancomycin-resistant Staphylococcus aureus isolate PA after 24 hrs by microdilution method in presence of 50% human serum; outline: as §1
Staphylococcus aureus [3] = assay: Antimicrobial activity against vancomycin-resistant Staphylococcus aureus isolate MI after 24 hrs by microdilution method in presence of 50% human serum; outline: as §1
Staphylococcus aureus [4] = assay: Antimicrobial activity against vancomycin-intermediate Staphylococcus aureus isolate MU50 after 24 hrs by microdilution method in presence of 50% human serum; conditions: isolate MU50, 24 h; outline: as §1
Staphylococcus aureus [5] = assay: Antimicrobial activity against vancomycin-intermediate Staphylococcus aureus isolate NJ992 after 24 hrs by microdilution method in presence of 50% human serum; conditions: isolate NJ992, 24 h; outline: as §1
Staphylococcus aureus [6] = assay: Antimicrobial activity against vancomycin-intermediate Staphylococcus aureus isolate MU50 assessed as bacterial count at 32 times MIC after 24 hrs by colony counting method
Outline: (§2)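 24-h time-kill run in triplicate in supplemented Mueller-Hinton broth (12.5 μg/ml Mg, 25 μg/ml Ca), adjusted to 1.1–1.3 mM Ca for daptomycin. […] Samples were taken at 0, 1, 4, 8 and 24 h and counted on BHI agar after 24 h at 35°C. Value is log10 CFU/ml change from baseline at 24 h.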

Staphylococcus aureus [7] = assay: Antimicrobial activity against vancomycin-intermediate Staphylococcus aureus isolate NJ992 assessed as bacterial count at 4 times MIC after 24 hrs by colony counting method; outline: as §2
Staphylococcus aureus [8] = assay: Antimicrobial activity against vancomycin-intermediate Staphylococcus aureus isolate NJ992 assessed as bacterial count at 32 times MIC after 24 hrs by colony counting method; outline: as §2
Staphylococcus aureus [9] = assay: Antimicrobial activity against vancomycin-intermediate Staphylococcus aureus isolate MU50 assessed as bacterial count at 4 times MIC after 24 hrs by colony counting method in presence of 50% human serum
Outline: (§3)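 Triplicate 24-h time-kill in 50% human serum (heated 56°C 1 h, filtered) mixed with supplemented Mueller-Hinton broth, giving final 25 μg/ml Ca broth strength for TD-1792 and 50 for daptomycin. […] Samples from 0 to 24 h were counted on BHI agar (35°C, 24 h). Value is log10 CFU/ml change from baseline.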

Staphylococcus aureus [10] = assay: Antimicrobial activity against vancomycin-intermediate Staphylococcus aureus isolate MU50 assessed as bacterial count at 8 times MIC after 24 hrs by colony counting method in presence of 50% human serum; outline: as §3
Staphylococcus aureus [11] = assay: Antimicrobial activity against vancomycin-intermediate Staphylococcus aureus isolate MU50 assessed as bacterial count at 16 times MIC after 24 hrs by colony counting method in presence of 50% human serum; outline: as §3
Staphylococcus aureus [12] = assay: Antimicrobial activity against vancomycin-intermediate Staphylococcus aureus isolate MU50 assessed as bacterial count at 32 times MIC after 24 hrs by colony counting method in presence of 50% human serum; outline: as §3
Staphylococcus aureus [13] = assay: Antimicrobial activity against vancomycin-intermediate Staphylococcus aureus isolate NJ992 assessed as bacterial count at 4 times MIC after 24 hrs by colony counting method in presence of 50% human serum; outline: as §3
Staphylococcus aureus [14] = assay: Antimicrobial activity against vancomycin-intermediate Staphylococcus aureus isolate NJ992 assessed as bacterial count at 32 times MIC after 24 hrs by colony counting method in presence of 50% human serum; outline: as §3
Staphylococcus aureus [15] = assay: Antimicrobial activity against vancomycin-resistant Staphylococcus aureus isolate MI assessed as bacterial count at 8 times MIC after 24 hrs by colony counting method
Outline: (§4)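 Time-kill in triplicate. Mid-exponential culture (OD600 ~0.3) diluted in supplemented Mueller-Hinton broth to 5 × 10^6 CFU/ml. Daptomycin was run at physiologic calcium, 1.1 to 1.3 mM. […] Samples at 0, 1, 4, 8 and 24 h were diluted in cold saline or vacuum filtered, then spiral-plated on BHI agar for 24 h at 35°C. Value is the log10 CFU/ml change from baseline at 24 h.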

Staphylococcus aureus [16] = assay: Antimicrobial activity against vancomycin-resistant Staphylococcus aureus isolate MI assessed as bacterial count at 16 times MIC after 24 hrs by colony counting method; outline: as §4
Staphylococcus aureus [17] = assay: Antimicrobial activity against vancomycin-resistant Staphylococcus aureus isolate PA assessed as bacterial count at 16 times MIC after 24 hrs by colony counting method; outline: as §4
Staphylococcus aureus [18] = assay: Antimicrobial activity against vancomycin-resistant Staphylococcus aureus isolate PA assessed as bacterial count at 32 times MIC after 24 hrs by colony counting method; outline: as §4
Staphylococcus aureus [19] = assay: Antimicrobial activity against vancomycin-resistant Staphylococcus aureus isolate MI assessed as bacterial count at 4 times MIC after 24 hrs by colony counting method in presence of 50% human serum
Outline: (§5)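 Time-kill in triplicate, starting inoculum 5 × 10^6 CFU/ml from a mid-exponential culture. Medium was 50% heat-treated, filtered human serum plus 50% broth, final 25 SMHB for TD-1792 and 50 SMHB for daptomycin. Drug at multiples of MIC. Samples to 24 h were plated on BHI agar for 24 h at 35°C. Value is the log10 CFU/ml change from baseline at 24 h.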

Staphylococcus aureus [20] = assay: Antimicrobial activity against vancomycin-resistant Staphylococcus aureus isolate MI assessed as bacterial count at 8 times MIC after 24 hrs by colony counting method in presence of 50% human serum; outline: as §5
Staphylococcus aureus [21] = assay: Antimicrobial activity against vancomycin-resistant Staphylococcus aureus isolate MI assessed as bacterial count at 32 times MIC after 24 hrs by colony counting method in presence of 50% human serum; outline: as §5
Staphylococcus aureus [22] = assay: Antimicrobial activity against vancomycin-resistant Staphylococcus aureus isolate PA assessed as bacterial count at 32 times MIC after 24 hrs by colony counting method in presence of 50% human serum; outline: as §5
Staphylococcus aureus [23] = assay: Ratio of MIC for vancomycin-intermediate Staphylococcus aureus in presence of 50% human serum to MIC for vancomycin-intermediate Staphylococcus aureus
Staphylococcus aureus [24] = assay: Antimicrobial activity against vancomycin-intermediate Staphylococcus aureus after 24 hrs by microdilution method; conditions: for MBC / MIC50 / MIC90: Staphylococcus aureus, 24 h
Outline: (§6)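 Broth microdilution per CLSI, inoculum 5 × 10^5 CFU/ml, Mueller-Hinton broth with 12.5 μg/ml magnesium and 25 μg/ml calcium (SMHB). Daptomycin was instead tested in SMHB at physiologic calcium (final 1.1 to 1.3 mM). Incubation 24 h at 35°C; MIC read; run in duplicate. MBC from 5-μl samples of clear wells plated on BHI agar, 24 h at 35°C.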

Staphylococcus aureus [25] = assay: Antimicrobial activity against vancomycin-heteroresistant Staphylococcus aureus after 24 hrs by microdilution method; conditions: Staphylococcus aureus, 24 h; outline: as §6

Row | Compound | MBC (Staphylococcus aureus [1]) [µg/mL] | MIC50 (Staphylococcus aureus [1]) [µg/mL] | MIC90 (Staphylococcus aureus [1]) [µg/mL] | MBC (Staphylococcus aureus [2]) [µg/mL] | MIC (Staphylococcus aureus [2]) [µg/mL] | MBC (Staphylococcus aureus [3]) [µg/mL] | MIC (Staphylococcus aureus [3]) [µg/mL] | MBC (Staphylococcus aureus [4]) [µg/mL] | MIC (Staphylococcus aureus [4]) [µg/mL] | MBC (Staphylococcus aureus [5]) [µg/mL] | MIC (Staphylococcus aureus [5]) [µg/mL] | log10CFU/ml (Staphylococcus aureus [6]) | log10CFU/ml (Staphylococcus aureus [7]) | log10CFU/ml (Staphylococcus aureus [8]) | log10CFU/ml (Staphylococcus aureus [9]) | log10CFU/ml (Staphylococcus aureus [10]) | log10CFU/ml (Staphylococcus aureus [11]) | log10CFU/ml (Staphylococcus aureus [12]) | log10CFU/ml (Staphylococcus aureus [13]) | log10CFU/ml (Staphylococcus aureus [14]) | also measured
1 | CN[C@H](CC(C)C)C(=O)N[C@H]1C(=O)N[C@@H](CC(N)=O)C(=O)N[C@H]2C(=O)N[C@H]3C(=O)N[C@H](C(=O)N[C@H](C(=O)NCCCO/N=C(\C(=O)N[C@@H]4C(=O)N5C(C(=O)[O-])=C(C[n+]6ccccc6)CS[C@H]45)c4nc(N)sc4Cl)c4cc(O)cc(O)c4-c4cc3ccc4O)[C@H](O)c3ccc(c(Cl)c3)Oc3cc2cc(c3O[C@@H]2O[C@H](CO)[C@@H](O)[C@H](O)[C@H]2O[C@H]2C[C@](C)(N)[C@H](O)[C@H](C)O2)Oc2ccc(cc2Cl)[C@H]1O | 0.03 | 0.25 | 0.5 | 0.125 | 0.125 | 8 | 2 | 0.25 | 0.25 | 0.25 | 0.25 | 4.92 | 3.84 | 5 | 3.05 | 3.6 | 4.37 | 4.81 | 3.61 | 4.92 | log10CFU/ml (Staphylococcus aureus [15]): 3.27; log10CFU/ml (Staphylococcus aureus [16]): 3.34; log10CFU/ml (Staphylococcus aureus [17]): 4.17; log10CFU/ml (Staphylococcus aureus [18]): 5.05; log10CFU/ml (Staphylococcus aureus [19]): 4.12; log10CFU/ml (Staphylococcus aureus [20]): 4.06; log10CFU/ml (Staphylococcus aureus [21]): 4.03; log10CFU/ml (Staphylococcus aureus [22]): 5.09; Ratio (Staphylococcus aureus [23]): 2; MBC50 (Staphylococcus aureus [24]): 0.06 µg/mL (≈ 0.0303 µM); MBC90 (Staphylococcus aureus [24]): 0.125 µg/mL (≈ 0.063 µM); MBC (Staphylococcus aureus [24]): 0.015 µg/mL (≈ 0.00756 µM); MIC50 (Staphylococcus aureus [24]): 0.06 µg/mL (≈ 0.0303 µM); MIC90 (Staphylococcus aureus [24]): 0.125 µg/mL (≈ 0.063 µM); MBC (Staphylococcus aureus [25]): 0.015 µg/mL (≈ 0.00756 µM); MIC50 (Staphylococcus aureus [25]): 0.06 µg/mL (≈ 0.0303 µM); MIC90 (Staphylococcus aureus [25]): 0.125 µg/mL (≈ 0.063 µM)
2 | CCCCCCCCCC(=O)N[C@@H](Cc1c[nH]c2ccccc12)C(=O)N[C@H](CC(N)=O)C(=O)N[C@@H](CC(=O)O)C(=O)N[C@@H]1C(=O)NCC(=O)N[C@@H](CCCN)C(=O)N[C@@H](CC(=O)O)C(=O)N[C@H](C)C(=O)N[C@@H](CC(=O)O)C(=O)NCC(=O)N[C@H](CO)C(=O)N[C@@H]([C@H](C)CC(=O)O)C(=O)N[C@@H](CC(=O)c2ccccc2N)C(=O)O[C@@H]1C | 1 | 1 | 4 | 0.5 | 0.25 | 1 | 0.5 | 2 | 2 | 2 | 2 | 5.12 | 3.61 | 4.93 | 4.01 | 4.13 | 5.09 | 5.23 | 4.78 | 5.04 | log10CFU/ml (Staphylococcus aureus [15]): 5; log10CFU/ml (Staphylococcus aureus [16]): 4.96; log10CFU/ml (Staphylococcus aureus [17]): 5.14; log10CFU/ml (Staphylococcus aureus [18]): 5.1; log10CFU/ml (Staphylococcus aureus [19]): 2.53; log10CFU/ml (Staphylococcus aureus [20]): 4.69; log10CFU/ml (Staphylococcus aureus [21]): 5.11; log10CFU/ml (Staphylococcus aureus [22]): 5.11; Ratio (Staphylococcus aureus [23]): 2; MBC50 (Staphylococcus aureus [24]): 1 µg/mL (≈ 0.617 µM); MBC90 (Staphylococcus aureus [24]): 2 µg/mL (≈ 1.23 µM); MBC (Staphylococcus aureus [24]): 0.25 µg/mL (≈ 0.154 µM); MIC50 (Staphylococcus aureus [24]): 1 µg/mL (≈ 0.617 µM); MIC90 (Staphylococcus aureus [24]): 1 µg/mL (≈ 0.617 µM); MBC (Staphylococcus aureus [25]): 0.25 µg/mL (≈ 0.154 µM); MIC50 (Staphylococcus aureus [25]): 1 µg/mL (≈ 0.617 µM); MIC90 (Staphylococcus aureus [25]): 1 µg/mL (≈ 0.617 µM)
